Data set [1] has as its target T1, 5-hydroxytryptamine receptor 2A (Homo sapiens, UniProt P28223). The data set is described as follows: Agonist activity at human 5-HT2A receptor expressed in HEK293 cells assessed as calcium flux at 10 uM by FLIPR assay. The data set is classed as functional, cell-based. In outline:
(§1)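 Flp-In-293 cells stably expressing human 5-HT2A, 5-HT2B or 5-HT2C-INI, grown in DMEM with 10% dialyzed FBS, then plated for 24 h in 1% dialyzed FBS. Cells were loaded 1 h at 37 °C with calcium dye in Hepes-buffered HBSS, pH 7.40, containing 2.5 mM probenecid. FLIPR read 10 s baseline, then 120 s after drug addition.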
Background: A change in cytosolic calcium serves as a functional read-out for many receptors and channels.

Data set [2] concerns the target T2, 5-hydroxytryptamine receptor 2B (Homo sapiens, UniProt P41595). The data set is described as follows: Agonist activity at human 5-HT2B receptor expressed in HEK293 cells assessed as calcium flux by FLIPR assay relative to 5-HT. Format: functional, cell-based. A digest of the protocol: (§2)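 Flp-In-293 cells stably expressing human 5-HT2A, 5-HT2B or 5-HT2C-INI; grown 24–48 h in DMEM/10% dialyzed FBS, plated on poly-L-Lys at 12000 cells/well in 1% dialyzed FBS for 24 h. Loaded 1 h at 37 °C with calcium dye in HBSS, 20 mM Hepes pH 7.40, 2.5 mM probenecid.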

Data set [3] has as its target T2, 5-hydroxytryptamine receptor 2B. Description: Agonist activity at human 5-HT2B receptor expressed in HEK293 cells assessed as calcium flux by FLIPR assay. The data set is classed as functional, cell-based.
For data set [4], the target named is T3, 5-hydroxytryptamine receptor 2C (Homo sapiens) (UniProt P28335).
T3 sequence (whole entry): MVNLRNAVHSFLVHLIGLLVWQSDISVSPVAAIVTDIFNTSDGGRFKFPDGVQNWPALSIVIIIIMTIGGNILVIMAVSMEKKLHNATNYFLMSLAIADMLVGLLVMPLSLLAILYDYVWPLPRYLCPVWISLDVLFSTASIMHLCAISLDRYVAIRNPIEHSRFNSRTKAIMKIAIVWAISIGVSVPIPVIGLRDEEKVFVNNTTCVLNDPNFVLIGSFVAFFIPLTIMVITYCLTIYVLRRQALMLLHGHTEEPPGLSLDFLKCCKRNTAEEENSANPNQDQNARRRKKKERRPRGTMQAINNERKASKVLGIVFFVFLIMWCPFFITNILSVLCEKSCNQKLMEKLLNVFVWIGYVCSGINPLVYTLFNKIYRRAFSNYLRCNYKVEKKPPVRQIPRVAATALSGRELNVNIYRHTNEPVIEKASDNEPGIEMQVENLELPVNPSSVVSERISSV
Description: Agonist activity at human 5-HT2C receptor expressed in HEK293 cells assessed as calcium flux at 10 uM by FLIPR assay. Format: functional, cell-based. A digest of the protocol: as §1

Data set [5] addresses T4, 5-hydroxytryptamine receptor 2C (Homo sapiens, UniProt P28335).
T4 sequence (P28335 whole entry): T3 sequence (whole entry)
The data set is described as follows: Agonist activity at human 5-HT2C receptor expressed in HEK293 cells assessed as calcium flux by FLIPR assay. The data set is classed as functional, cell-based.

Data set [6] has as its target T2, 5-hydroxytryptamine receptor 2B. The data set is described as follows: Agonist activity at human 5-HT2B receptor expressed in HEK293 cells assessed as calcium flux at 10 uM by FLIPR assay. Format: functional, cell-based. In outline:
as §1

The target of data set [7] is T3, 5-hydroxytryptamine receptor 2C (Homo sapiens). The data set is described as follows: Agonist activity at human 5-HT2C receptor expressed in HEK293 cells assessed as calcium flux by FLIPR assay relative to 5-HT. The data set is classed as functional, cell-based. In outline: as §2
Data set [8] has as its target T1, 5-hydroxytryptamine receptor 2A. The data set is described as follows: Agonist activity at human 5-HT2A receptor expressed in HEK293 cells assessed as calcium flux by FLIPR assay. Format: functional, cell-based.
The target is the same in data set [9]. The data set is described as follows: Agonist activity at human 5-HT2A receptor expressed in HEK293 cells assessed as calcium flux by FLIPR assay relative to 5-HT. Format: functional, cell-based. A digest of the protocol:
as §2

Data set [10] addresses T2, 5-hydroxytryptamine receptor 2B. Description: Agonist activity at 5HT2B receptor (unknown origin) relative to control. In outline:
as §2

Data set [11] relates to Salmonella typhimurium. Description: Mutagenic activity in Salmonella typhimurium TA98 at 10 to 100 uM by ames test. Particulars: salmonella enterica subsp. enterica serovar typhimurium. Format: toxicity, organism-based. In outline: (§3)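 Ames fluctuation test in Salmonella strains TA98, TA100, TA1535 and TA1537, with and without S9, at 10, 50 and 100 µM; scored negative or positive.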

For another data set, the system named is Liver. Description: Metabolic stability in mouse liver microsomes. The data set is classed as ADME. In outline: (§4)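 Incubation with human or CD-1 mouse liver microsomes for 1 h; stability expressed as % parent compound remaining.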
On the technique in general: Liver microsomes are vesicles of endoplasmic reticulum, rich in cytochrome P450 enzymes.

A short description of data set [12]: Permeability from basolateral to apical side in human Caco2 cells at pH 7.4. The data set is classed as ADME, cell-based. Particulars: caco-2, pH 7.4. In outline: (§5)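 Caco-2 monolayer permeability measured A–B and B–A in pH 7.4 buffer, reported as ×10−6 cm/s; A–B/B–A ratio derived from these.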
Background: Passage across Caco-2 layers is used to estimate intestinal permeability.

Data set [13] is described as follows: Permeability from apical to basolateral side in human Caco2 cells at pH 7.4. Format: ADME, cell-based. Particulars: caco-2, pH 7.4. In outline:
as §5

The test system of data set [14] is Salmonella typhimurium. The data set is described as follows: Mutagenic activity in Salmonella typhimurium TA98 at 10 to 100 uM by ames test in presence of S9 mixture. Particulars: salmonella enterica subsp. enterica serovar typhimurium. The data set is classed as toxicity, organism-based. In outline:
as §3

For data set [15], the system named is Salmonella typhimurium. The data set is described as follows: Mutagenic activity in Salmonella typhimurium TA1535 at 10 to 100 uM by ames test. Format: toxicity, organism-based. As to conditions: salmonella enterica subsp. enterica serovar typhimurium. A digest of the protocol: as §3
Data set [16] has as its target Voltage-gated inwardly rectifying potassium channel KCNH2 (Homo sapiens, UniProt Q12809). The data set is described as follows: Inhibition of human ERG channel expressed in CHO cells by patch clamp method. Format: cell-based.
The subject of data set [17] is Salmonella typhimurium. The data set is described as follows: Mutagenic activity in Salmonella typhimurium TA100 at 10 to 100 uM by ames test in presence of S9 mixture. Format: toxicity, organism-based. As to conditions: salmonella enterica subsp. enterica serovar typhimurium. A digest of the protocol: as §3
For data set [18], the system named is Salmonella typhimurium. Description: Mutagenic activity in Salmonella typhimurium TA1537 at 10 to 100 uM by ames test in presence of S9 mixture. As to conditions: salmonella enterica subsp. enterica serovar typhimurium. Format: toxicity, organism-based. A digest of the protocol:
as §3

Data set [19] relates to Salmonella typhimurium. Description: Mutagenic activity in Salmonella typhimurium TA100 at 10 to 100 uM by ames test. The data set is classed as toxicity, organism-based. Particulars: salmonella enterica subsp. enterica serovar typhimurium. A digest of the protocol: as §3
The subject of data set [20] is Salmonella typhimurium. The data set is described as follows: Mutagenic activity in Salmonella typhimurium TA1537 at 10 to 100 uM by ames test. As to conditions: salmonella enterica subsp. enterica serovar typhimurium. Format: toxicity, organism-based. In outline:
as §3

Data set [21] is described as follows: Plasma protein binding in human at 10 uM. The data set is classed as ADME, cell-free. In outline:
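Human plasma protein binding determined at 10 µM compound, expressed as % bound.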

The test system of a further data set is Liver microsome. Description: Metabolic stability in human liver microsomes. Format: ADME. In outline: as §4
Data set [22] has as its system Salmonella typhimurium. The data set is described as follows: Mutagenic activity in Salmonella typhimurium TA1535 at 10 to 100 uM by ames test in presence of S9 mixture. The data set is classed as toxicity, organism-based. Particulars: salmonella enterica subsp. enterica serovar typhimurium. A digest of the protocol:
as §3

The structures appear in SMILES notation. Active and inactive are the calls of the source. No cut-off for these calls is given here.

T1 sequence (P28223 whole entry): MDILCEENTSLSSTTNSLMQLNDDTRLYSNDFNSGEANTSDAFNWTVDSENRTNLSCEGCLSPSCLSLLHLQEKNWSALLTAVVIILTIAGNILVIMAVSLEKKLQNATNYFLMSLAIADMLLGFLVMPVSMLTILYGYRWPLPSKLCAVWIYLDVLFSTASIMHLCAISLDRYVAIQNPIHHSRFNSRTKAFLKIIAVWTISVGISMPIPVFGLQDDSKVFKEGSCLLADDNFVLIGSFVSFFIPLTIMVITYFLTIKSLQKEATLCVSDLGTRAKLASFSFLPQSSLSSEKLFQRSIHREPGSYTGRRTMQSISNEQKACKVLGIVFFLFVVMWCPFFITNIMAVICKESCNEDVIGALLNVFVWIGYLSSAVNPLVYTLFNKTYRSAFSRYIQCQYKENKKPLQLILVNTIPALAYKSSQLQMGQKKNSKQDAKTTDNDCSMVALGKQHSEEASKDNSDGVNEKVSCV
T2 sequence (P41595 whole entry): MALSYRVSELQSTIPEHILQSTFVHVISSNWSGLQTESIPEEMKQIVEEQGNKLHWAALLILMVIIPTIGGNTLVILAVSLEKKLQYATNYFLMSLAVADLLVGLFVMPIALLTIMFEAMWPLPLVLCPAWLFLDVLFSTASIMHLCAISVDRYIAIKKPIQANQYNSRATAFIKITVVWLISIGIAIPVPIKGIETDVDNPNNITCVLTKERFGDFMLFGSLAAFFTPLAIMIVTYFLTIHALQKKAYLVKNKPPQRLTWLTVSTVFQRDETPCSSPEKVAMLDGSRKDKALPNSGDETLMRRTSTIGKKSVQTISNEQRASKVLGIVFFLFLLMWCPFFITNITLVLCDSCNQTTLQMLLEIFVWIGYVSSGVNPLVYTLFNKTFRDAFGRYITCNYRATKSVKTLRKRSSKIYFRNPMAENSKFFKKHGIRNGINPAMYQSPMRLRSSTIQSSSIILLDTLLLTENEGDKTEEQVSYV
Voltage-gated inwardly rectifying potassium channel KCNH2, sequence (Q12809 whole entry): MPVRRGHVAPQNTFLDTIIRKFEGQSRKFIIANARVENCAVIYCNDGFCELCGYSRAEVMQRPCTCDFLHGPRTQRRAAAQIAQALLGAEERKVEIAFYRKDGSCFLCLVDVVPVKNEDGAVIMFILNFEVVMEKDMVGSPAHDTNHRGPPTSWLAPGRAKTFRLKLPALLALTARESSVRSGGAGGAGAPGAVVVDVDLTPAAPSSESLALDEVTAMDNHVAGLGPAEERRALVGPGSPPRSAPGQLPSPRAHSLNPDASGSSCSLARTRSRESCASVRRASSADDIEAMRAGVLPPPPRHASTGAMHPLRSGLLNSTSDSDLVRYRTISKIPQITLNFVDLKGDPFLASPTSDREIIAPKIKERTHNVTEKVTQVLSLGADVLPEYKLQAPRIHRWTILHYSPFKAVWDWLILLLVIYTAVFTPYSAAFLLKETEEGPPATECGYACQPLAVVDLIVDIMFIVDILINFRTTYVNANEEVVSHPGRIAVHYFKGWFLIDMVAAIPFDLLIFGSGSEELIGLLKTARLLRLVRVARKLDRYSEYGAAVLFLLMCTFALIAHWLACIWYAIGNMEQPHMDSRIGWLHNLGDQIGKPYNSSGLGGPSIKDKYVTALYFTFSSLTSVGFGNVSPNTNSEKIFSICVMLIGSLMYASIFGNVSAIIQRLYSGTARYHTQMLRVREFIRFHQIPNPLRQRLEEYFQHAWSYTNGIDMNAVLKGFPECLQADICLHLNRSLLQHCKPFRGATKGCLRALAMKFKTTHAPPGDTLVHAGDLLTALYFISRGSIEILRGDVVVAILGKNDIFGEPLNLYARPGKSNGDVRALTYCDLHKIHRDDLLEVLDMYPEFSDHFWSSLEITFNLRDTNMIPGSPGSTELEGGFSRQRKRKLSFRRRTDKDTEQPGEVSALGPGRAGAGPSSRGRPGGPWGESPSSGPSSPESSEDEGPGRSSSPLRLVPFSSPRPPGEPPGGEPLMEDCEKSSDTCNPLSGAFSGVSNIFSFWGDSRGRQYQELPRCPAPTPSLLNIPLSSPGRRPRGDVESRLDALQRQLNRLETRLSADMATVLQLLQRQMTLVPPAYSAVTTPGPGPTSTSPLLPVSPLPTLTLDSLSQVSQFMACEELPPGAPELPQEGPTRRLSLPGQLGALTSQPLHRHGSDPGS

A word on the Emax: it is the size of the effect at its maximum, as opposed to the concentration needed. What is called EC50 is the concentration giving half of the maximal effect. In the case of `C=C(F)COc1ccc(Cl)cc1[C@@H]1C[C@H]1CN`, the outcome in data set [1] and in data set [4] was inactive. Besides, the Emax in data set [2] was 33%. Moreover, in [3], the EC50 worked out at 6880 nM.
`CSCCOc1ccc(Cl)cc1[C@H]1C[C@@H]1CN`: the result in [1] and in [6] was inactive. Further, in data set [5], the EC50 turned out to be 244 nM. Further, the Emax in [7] came out at 24%.
Regarding `COCCOc1ccc(Cl)cc1[C@H]1C[C@@H]1CN`, the outcome in data set [1] and in data set [6] was inactive. Further, the EC50 in data set [5] was found to be 183 nM. In addition, the Emax in [7] was 8%.
As to `C=CCOc1ccc(F)cc1[C@@H]1C[C@H]1CN`, the EC50 was found to be 157 nM in data set [5] and 697 nM in data set [8]. For the same compound, the result in [6] was inactive. Also, the values for the Emax in data set [7] and in data set [9] were 87% and 56%, respectively.
Consider `CCCCOc1ccc(Cl)cc1[C@@H]1C[C@H]1CN`, for which the EC50 in data set [5] is 683 nM. The outcome in [6] was inactive. The Emax in [7] is 50%.
Consider `CSCCOc1ccc(Cl)cc1[C@@H]1C[C@H]1CN`, for which the result in data set [1] and in data set [6] was inactive. Further, the EC50 in [5] is 1760 nM. Further, in [7], the Emax came out at 11%.
Take `C=C(C)COc1ccc(Cl)cc1[C@@H]1C[C@H]1CN`: the outcome in [1] and in [4] was inactive. The Emax in data set [2] turned out to be 39%. The EC50 in data set [3] is 6090 nM.
Take `c1cc2c3c(c1)[C@H]1CCC[C@H]1N3CCNC2`: in data set [10], the Emax was determined as 40%.
In the case of `C=C(F)COc1ccc(F)cc1[C@@H]1C[C@H]1CN`, the result in data set [1] and in data set [6] was inactive. Moreover, the EC50 in data set [5] came out at 985 nM. Further, in data set [7], the maximum response (Emax) stood at 62%.
For the compound `C=C(F)COc1ccc(F)cc1[C@H]1C[C@@H]1CN`, the values for the EC50 in data set [5] and in [8] were 22 nM and 1670 nM, respectively. Moreover, the outcome in data set [6] was inactive. Besides, the Emax in data set [7] was 91%.
In general, IC50 refers to the concentration that inhibits the measured activity by half. Higher therefore signals a need for much substance. `C=CCOc1ccc(Cl)cc1[C@H]1C[C@@H]1CN.O=C(O)C(F)(F)F`: the Activity entry in the data set with Salmonella typhimurium [11], in the data set with Salmonella typhimurium [14], with Salmonella typhimurium [15], in the data set with Salmonella typhimurium [17], in the data set with Salmonella typhimurium [18] and with Salmonella typhimurium [19] was “Non-toxic” each time. Further, the Activity result with Salmonella typhimurium [20] and in the data set on Salmonella typhimurium [22] was “Non-toxic” each time. In addition, the results for the Stability in the data set with Liver and in the data set on Liver microsome were 60% and 52%, respectively. For the same compound, the values for the permeability in data set [12] and in data set [13] were 9.8 ×10⁻⁶ cm/s and 35.6 ×10⁻⁶ cm/s, respectively. Besides, the outcome in [1] was inactive. Besides, the values for the EC50 in data set [5] and in data set [3] were 60 nM and 2210 nM, respectively. For the same compound, it took 270 nM to reach half-maximal inhibition in [16] (IC50). In addition, the Emax was found to be 32% in [2] and 80% in [7]. Further, the PPB in data set [21] was found to be 75%.
Compound `c1cc2c3c(c1)[C@H]1CCC[C@H]1CN3CCNC2` returned an Emax in data set [10] of 50%.
Turning to `CCOc1ccc(Cl)cc1[C@H]1C[C@@H]1CN`, the EC50 in data set [5] came to 13 nM; in data set [8], 1210 nM; in data set [3] it was 86 nM. Also, the Emax in [2] amounted to 45%; in data set [7], 91%; in data set [9], 49%.
Take `CCCOc1ccc(F)cc1[C@H]1C[C@@H]1CN`: the EC50 was 11 nM in data set [5], 1020 nM in data set [8] and 1990 nM in [3]. In addition, the maximal effect (Emax) came out at 33% in data set [2], 88% in [7] and 15% in data set [9].
With `C=C(C)COc1ccc(Cl)cc1[C@H]1C[C@@H]1CN`, the EC50 in [5] turned out to be 212 nM; in data set [8], 903 nM; in data set [3], 422 nM. For the same compound, the Emax in data set [2] is 32%; in [7], 90%; in data set [9], 26%.
With `NC[C@@H]1C[C@H]1c1cc(F)ccc1OCCF`, the EC50 in [5] amounted to 514 nM; in data set [8], 2990 nM. For the same compound, the result in data set [6] was inactive. Moreover, the Emax in data set [7] stood at 77%; in [9], 20%.
As for `CCCCOc1ccc(Cl)cc1[C@H]1C[C@@H]1CN`, the EC50 in data set [5] is 288 nM. For the same compound, the outcome in data set [6] was inactive. Further, the maximal response (Emax) in [7] was found to be 33%.

(Values after ChEMBL document CHEMBL3414471 (J Med Chem, 2015).)
